From ChEMBL document CHEMBL1154908, “Structure-activity relationships studies in a series of N,N-bis(alkanol)amine aryl esters as P-glycoprotein (Pgp) dependent multidrug resistance (MDR) inhibitors” (J Med Chem, 2010)

Tests used:
[1] = biological target: T1, ATP-dependent translocase ABCB1 (Homo sapiens, UniProt P08183); assay: Inhibition of P-glycoprotein-mediated multidrug resistance in human doxorubicin-resistant K562 cells assessed as maximal increase in nuclear concentration of pirarubicin by spectrofluorimetry relative to sensitive K562 cells; type: cell-based
Procedure, shortened: (§1)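 Pirarubicin uptake was measured in doxorubicin-resistant K562/DOX cells, which overexpress only Pgp, by continuous spectrofluorometry (excitation 480 nm, emission 590 nm) after incubation. R is the fold increase in nuclear pirarubicin with inhibitor, from 0 (no inhibitor) to 1 (equal to sensitive cells). Rmax is the maximal attainable R. Reported concentrations are those giving R = 0.2 or R = 0.5.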

[2] = biological target: T1, ATP-dependent translocase ABCB1; assay: Inhibition of P-glycoprotein-mediated multidrug resistance in human doxorubicin-resistant K562 cells assessed as drug level causing 50% increase in nuclear concentration of pirarubicin by spectrofluorimetry; type: cell-based; details: read-out: INH; procedure, shortened: as §1
K562 [3] = assay: Growth inhibition in doxorubicin-resistant human K562 cells overexpressing Pgp at 1 uM after 72 hrs by MTT assay; type: functional; details: K562, 72 h, read-out: GI
K562 [4] = assay: Growth inhibition in human K562 cells at 1 uM after 72 hrs by MTT assay; type: functional; details: K562, 72 h, read-out: GI
K562 [5] = assay: Growth inhibition in human K562 cells at 3 uM after 72 hrs by MTT assay; type: functional; details: K562, 72 h, read-out: GI
K562 [6] = assay: Growth inhibition in doxorubicin-resistant human K562 cells overexpressing Pgp at 3 uM after 72 hrs by MTT assay; type: functional; details: K562, 72 h, read-out: GI
[7] = biological target: T1, ATP-dependent translocase ABCB1; assay: Inhibition of P-glycoprotein-mediated multidrug resistance in human doxorubicin-resistant K562 cells assessed as drug level causing 20% increase in nuclear concentration of pirarubicin by spectrofluorimetry; type: cell-based; procedure, shortened: as §1

T1 sequence (P08183 whole entry): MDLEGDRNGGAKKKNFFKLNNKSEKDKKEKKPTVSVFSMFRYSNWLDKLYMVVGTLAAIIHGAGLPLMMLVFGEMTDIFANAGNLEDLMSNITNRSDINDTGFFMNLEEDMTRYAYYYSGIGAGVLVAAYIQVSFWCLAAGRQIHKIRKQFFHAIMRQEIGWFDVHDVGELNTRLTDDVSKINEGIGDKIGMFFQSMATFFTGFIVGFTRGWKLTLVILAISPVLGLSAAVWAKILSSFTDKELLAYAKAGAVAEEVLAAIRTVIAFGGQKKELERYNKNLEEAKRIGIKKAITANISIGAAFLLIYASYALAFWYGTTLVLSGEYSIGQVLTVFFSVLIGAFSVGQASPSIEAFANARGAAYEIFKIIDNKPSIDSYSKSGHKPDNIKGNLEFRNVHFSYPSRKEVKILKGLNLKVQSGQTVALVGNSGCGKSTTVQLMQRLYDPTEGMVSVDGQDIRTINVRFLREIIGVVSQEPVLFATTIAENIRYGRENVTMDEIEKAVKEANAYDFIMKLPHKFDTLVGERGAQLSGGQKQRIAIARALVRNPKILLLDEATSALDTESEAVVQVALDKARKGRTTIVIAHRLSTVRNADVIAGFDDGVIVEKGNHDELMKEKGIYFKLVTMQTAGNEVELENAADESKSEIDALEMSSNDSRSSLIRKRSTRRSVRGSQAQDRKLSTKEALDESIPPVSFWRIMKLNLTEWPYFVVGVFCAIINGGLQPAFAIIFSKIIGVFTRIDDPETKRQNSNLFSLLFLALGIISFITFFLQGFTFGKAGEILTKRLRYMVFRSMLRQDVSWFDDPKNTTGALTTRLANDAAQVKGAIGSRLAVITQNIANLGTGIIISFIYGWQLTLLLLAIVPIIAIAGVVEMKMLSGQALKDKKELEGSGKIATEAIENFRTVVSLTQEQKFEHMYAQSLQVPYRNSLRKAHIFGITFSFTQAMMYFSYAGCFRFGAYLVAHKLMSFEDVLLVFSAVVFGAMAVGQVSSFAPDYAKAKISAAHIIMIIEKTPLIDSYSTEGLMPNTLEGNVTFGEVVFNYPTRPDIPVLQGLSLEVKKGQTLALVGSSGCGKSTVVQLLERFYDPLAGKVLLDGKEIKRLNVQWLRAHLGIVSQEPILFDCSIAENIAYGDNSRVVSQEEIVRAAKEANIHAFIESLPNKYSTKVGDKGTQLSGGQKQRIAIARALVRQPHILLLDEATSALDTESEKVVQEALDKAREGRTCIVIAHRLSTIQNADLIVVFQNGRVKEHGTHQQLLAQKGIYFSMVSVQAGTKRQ

SMILES	fold change (FC) [1]	IC50 [2] [nM]	inhibition of growth at 1 µM (K562 [3]) [%]	inhibition of growth at 1 µM (K562 [4]) [%]	inhibition of growth at 3 µM (K562 [5]) [%]	inhibition of growth at 3 µM (K562 [6]) [%]	INH [7] [µM]
COc1cc(/C=C/C(=O)OCCCNCCCOC(=O)/C=C/c2c3ccccc3cc3ccccc23)cc(OC)c1OC	0.92	800	–	–	–	–	–
COc1cc(/C=C/C(=O)OCCCN(C)CCCOC(=O)/C=C/c2c3ccccc3cc3ccccc23)cc(OC)c1OC	0.93	250	–	–	–	–	–
COc1cc(/C=C/C(=O)OCCCN(C)CCCOC(=O)C=C(c2ccccc2)c2ccccc2)cc(OC)c1OC	0.66	160	≤ 10	20	20	20	–
COc1cc(/C=C/C(=O)OCCCN(C)CCCOC(=O)/C=C/c2ccc(-c3ccccc3)cc2)cc(OC)c1OC	0.85	240	≤ 10	≤ 10	≤ 10	≤ 10	–
COc1ccc(C(C(=O)OCCCN(C)CCCOC(=O)/C=C/c2cc(OC)c(OC)c(OC)c2)c2ccc(OC)cc2)cc1	0.79	80	≤ 10	≤ 10	≤ 10	≤ 10	–
COc1cc(/C=C/C(=O)OCCCN(C)CCCOC(=O)CN2C(=O)C3C4c5ccccc5C(c5ccccc54)C3C2=O)cc(OC)c1OC (centres undefined)	0.73	230	–	–	–	–	–
COc1cc(/C=C/C(=O)OCCCN(C)CCCOC(=O)CCN2C(=O)C3C4c5ccccc5C(c5ccccc54)C3C2=O)cc(OC)c1OC (centres undefined)	0.63	390	–	–	–	–	–
COc1cc2c(cc1OC)CN(CCC(=O)OCCCN(C)CCCOC(=O)/C=C/c1cc(OC)c(OC)c(OC)c1)CC2	0.63	3700	–	–	–	–	–
COc1cc(/C=C/C(=O)OCCCCCN(C)CCCCCOC(=O)C=C(c2ccccc2)c2ccccc2)cc(OC)c1OC	0.28	–	–	–	–	–	0.5
COc1cc(/C=C/C(=O)OCCCCCN(C)CCCCCOC(=O)/C=C/c2ccc(-c3ccccc3)cc2)cc(OC)c1OC	0.4	–	–	–	–	–	0.36
COc1ccc(C(C(=O)OCCCCCN(C)CCCCCOC(=O)/C=C/c2cc(OC)c(OC)c(OC)c2)c2ccc(OC)cc2)cc1	0.5	400	–	–	–	–	–
COc1ccc(/C=C/C(=O)OCCCCCN(C)CCCCCOC(=O)c2cc(OC)c(OC)c(OC)c2)cc1OC	0.7	640	–	–	–	–	–
COc1ccc(/C=C/C(=O)OCCCCCN(C)CCCCCOC(=O)c2c3ccccc3cc3ccccc23)cc1OC	1	170	≤ 10	≤ 10	≤ 10	≤ 10	–
COc1cc(/C=C/C(=O)OCCCN(C)CCCOC(=O)c2ccc(-c3ccccc3)cc2)cc(OC)c1OC	0.77	220	–	–	–	–	–
COc1ccc(/C=C/C(=O)OCCCN(C)CCCOC(=O)/C=C/c2cc(OC)c(OC)c(OC)c2)cc1OC	0.5	–	–	–	–	–	1.4
COc1ccc(C(C#N)(CCCNCc2c3ccccc3cc3ccccc23)C(C)C)cc1OC (centres undefined)	0.7	50	–	–	–	–	–
COc1ccc(/C=C/C(=O)OCCCN(C)CCCOC(=O)c2c3ccccc3cc3ccccc23)cc1OC	0.57	190	–	–	–	–	–
COc1ccc(/C=C/C(=O)OCCCN(C)CCCOC(=O)c2c3ccccc3c(Cl)c3ccccc23)cc1OC	0.98	410	–	–	–	–	–
COc1cc(/C=C/C(=O)OCCCN(C)CCCOC(=O)C(c2ccccc2)c2ccccc2)cc(OC)c1OC	0.77	260	≤ 10	≤ 10	≤ 10	≤ 10	–
COc1ccc(/C=C/C(=O)OCCCN(C)CCCOC(=O)c2cc(OC)c(OC)c(OC)c2)cc1OC	0.34	–	–	–	–	–	0.7
COc1ccc(CCN(C)CCCC(C#N)(c2ccc(OC)c(OC)c2)C(C)C)cc1OC (centres undefined) [VERAPAMIL]	–	–	≤ 10	≤ 10	≤ 10	≤ 10	–
